From ChEMBL document CHEMBL4229344 (Eur J Med Chem, 2018) come the findings set out here.

Data set [1] has as its target Ephrin type-A receptor 6 (Homo sapiens) (UniProt Q9UF33). The experiment in a line: Binding affinity to wild-type human partial length EPHA6 (Y700 to E1046 residues) expressed in bacterial expression system assessed as residual binding level at 1 uM by Kinomescan method relative to control. The gist of the method: (§1)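 Kinome-wide competition binding screen against a panel of 468 purified kinases/mutants, with the test compound at a single concentration of 1 μM. Read-out is the relative binding activity of each kinase in the presence of compound.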

Data set [2] has as its target Platelet-derived growth factor receptor beta (Homo sapiens, UniProt P09619). Nature of the data set: Inhibition of TEL-fused PDGFRbeta (unknown origin) expressed in mouse BA/F3 cells assessed as growth inhibition after 72 hrs by CellTiter-Glo or CCK-8 assay. The data set is classed as cell-based. Summed up:
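Parental BaF3 or IL-3-independent TEL-kinase BaF3 lines, made by retroviral infection and puromycin selection, grown in RPMI 1640 with 10% FBS. Cells seeded at 1–3 × 10^4 cells/mL with serial compound concentrations for 72 h. Viability read by CellTiter-Glo luminescence or CCK-8 absorbance at 450/655 nm and normalised to DMSO. GI50 obtained by triplicate testing with linear regression. Selectivity is the ratio of the two GI50 values.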

Data set [3] addresses Serine/threonine-protein kinase Nek2 (Homo sapiens) (UniProt P51955). The experiment in a line: Binding affinity to wild-type human partial length NEK2 (M1 to K309 residues) expressed in bacterial expression system assessed as residual binding level at 1 uM by Kinomescan method relative to control. The gist of the method:
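KINOMEscan competition binding against a panel of 468 purified kinases/mutants, compound tested at 1 μM; readout is relative binding activity versus control.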

A further data set deals with Mus musculus. The experiment in a line: Toxicity in nu/nu mouse xenografted with human EOL-1 cells assessed as change in body weight at 25 to 100 mg/kg/day, ip. It is filed as organism-based. To be noted: in vivo. The gist of the method: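 Female nu/nu mice, 6 weeks old, implanted subcutaneously in the right flank with 5 million EOL-1 cells in PBS/Matrigel 1:1. At tumour size 200–400 mm³, mice randomised into groups of 6 and given daily IP doses of 25, 50 or 100 mg/kg in 0.5% methylcellulose/0.4% Tween80, or vehicle, for 14 days. Body weight measured daily and normalised to initial weight; mean ± SEM.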
(Xenograft models place foreign cells or tissue in a host animal.)

Data set [4] concerns the target Serine/threonine-protein kinase 24 (Homo sapiens) (UniProt Q9Y6E0). Nature of the data set: Binding affinity to wild-type human partial length MST3 (A30 to S311 residues) expressed in bacterial expression system assessed as residual binding level at 1 uM by Kinomescan method relative to control.
For data set [5], the target named is Activated CDC42 kinase 1 (Homo sapiens) (UniProt Q07912). Nature of the data set: Binding affinity to wild-type human partial length TNK2 (S159 to D474 residues) expressed in bacterial expression system assessed as residual binding level at 1 uM by Kinomescan method relative to control.
Data set [6] concerns the target Mitogen-activated protein kinase kinase kinase kinase 4 (Homo sapiens) (UniProt O95819). The experiment in a line: Binding affinity to wild-type human partial length MAP4K4 (M1 to R310 residues) expressed in bacterial expression system assessed as residual binding level at 1 uM by Kinomescan method relative to control. The gist of the method:
as §1

Data set [7] concerns the target Serine/threonine-protein kinase D3 (Homo sapiens) (UniProt O94806). The experiment in a line: Binding affinity to wild-type human partial length PRKD3 (S543 to E863 residues) expressed in bacterial expression system assessed as residual binding level at 1 uM by Kinomescan method relative to control.
Data set [8] addresses Interferon-induced, double-stranded RNA-activated protein kinase (Homo sapiens) (UniProt P19525). The experiment in a line: Binding affinity to wild-type human partial length PRKR (F247 to C551 residues) expressed in bacterial expression system assessed as residual binding level at 1 uM by Kinomescan method relative to control.
In data set [9] the target is Bone morphogenetic protein receptor type-1A (Homo sapiens) (UniProt P36894). The experiment in a line: Binding affinity to wild-type human partial length BMPR1A (Q214 to I532 residues) expressed in bacterial expression system assessed as residual binding level at 1 uM by Kinomescan method relative to control. The gist of the method:
(§2)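 Single-concentration KINOMEscan (DiscoverX) binding screen at 1 μM against a panel of 468 purified kinases and mutants. The read-out is binding relative to control.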

Data set [10] has as its target Phosphatidylinositol 4-phosphate 5-kinase type-1 alpha (Homo sapiens) (UniProt Q99755). Nature of the data set: Binding affinity to wild-type human full length PIP5K1A (M1 to H562 residues) expressed in bacterial expression system assessed as residual binding level at 1 uM by Kinomescan method relative to control. Summed up:
as §2

The target of data set [11] is Interleukin-1 receptor-associated kinase 4 (Homo sapiens) (UniProt Q9NWZ3). The experiment in a line: Binding affinity to wild-type human partial length IRAK4 (M1 to S460 residues) expressed in mammalian expression system assessed as residual binding level at 1 uM by Kinomescan method relative to control.
Data set [12] deals with Phosphatidylinositol 4,5-bisphosphate 3-kinase catalytic subunit beta isoform (Homo sapiens) (UniProt P42338). The experiment in a line: Binding affinity to wild-type human partial length PIK3CB (P118 to S1070 residues) expressed in mammalian expression system assessed as residual binding level at 1 uM by Kinomescan method relative to control.
The target of data set [13] is Casein kinase I isoform delta (Homo sapiens) (UniProt P48730). The experiment in a line: Binding affinity to wild-type human full length CSNK1D (M1 to K409 residues) expressed in bacterial expression system assessed as residual binding level at 1 uM by Kinomescan method relative to control. Summed up: (§3)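 Single-concentration (1 μM) competition-binding screen run by KINOMEscan against a panel of 468 purified kinases and mutants. The read-out is the relative binding activity of the test compound to each kinase.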

The target in data set [14] is Serine/threonine-protein kinase haspin (Homo sapiens) (UniProt Q8TF76). The experiment in a line: Binding affinity to wild-type human partial length HASPIN (I452 to K798 residues) expressed in mammalian expression system assessed as residual binding level at 1 uM by Kinomescan method relative to control. Summed up: as §1
In data set [15] the test system is Epidermal growth factor receptor (Homo sapiens), P00533 [L858R]. Nature of the data set: Binding affinity to human partial length EGFR L858R mutant (R669 to V1011 residues) expressed in bacterial expression system assessed as residual binding level at 1 uM by Kinomescan method relative to control. Summed up: (§4)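 Kinome-wide single-concentration binding screen (KINOMEscan) at 1 μM against a panel of 468 purified kinases and mutants. Read-out is relative binding of each kinase compared with control. Selectivity across the panel was summarised as an S(10) score.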

Data set [16] concerns Tyrosine-protein kinase ABL1 (Homo sapiens), P00519 [M351T]. Nature of the data set: Binding affinity to human phosphorylated ABL1 M351T mutant (S229 to K512 residues) expressed in mammalian expression system assessed as residual binding level at 1 uM by Kinomescan method relative to control. The gist of the method: as §3
In data set [17] the test system is Phosphatidylinositol 4,5-bisphosphate 3-kinase catalytic subunit alpha isoform (Homo sapiens), P42336 [H1047L]. The experiment in a line: Binding affinity to human partial length PIK3CA H1047L mutant (R108 to N1068 residues) expressed in mammalian expression system assessed as residual binding level at 1 uM by Kinomescan method relative to control. The gist of the method:
as §4

Data set [18] concerns the target Ephrin type-B receptor 6 (Homo sapiens) (UniProt O15197). The experiment in a line: Binding affinity to wild-type human partial length EPHB6 (Q634 to P948 residues) expressed in mammalian expression system assessed as residual binding level at 1 uM by Kinomescan method relative to control.

The structures appear in SMILES notation.

Chain of Phosphatidylinositol 4,5-bisphosphate 3-kinase catalytic subunit beta isoform (Homo sapiens) (P42338 whole entry, looked up, the tested form may be a part, canonical isoform): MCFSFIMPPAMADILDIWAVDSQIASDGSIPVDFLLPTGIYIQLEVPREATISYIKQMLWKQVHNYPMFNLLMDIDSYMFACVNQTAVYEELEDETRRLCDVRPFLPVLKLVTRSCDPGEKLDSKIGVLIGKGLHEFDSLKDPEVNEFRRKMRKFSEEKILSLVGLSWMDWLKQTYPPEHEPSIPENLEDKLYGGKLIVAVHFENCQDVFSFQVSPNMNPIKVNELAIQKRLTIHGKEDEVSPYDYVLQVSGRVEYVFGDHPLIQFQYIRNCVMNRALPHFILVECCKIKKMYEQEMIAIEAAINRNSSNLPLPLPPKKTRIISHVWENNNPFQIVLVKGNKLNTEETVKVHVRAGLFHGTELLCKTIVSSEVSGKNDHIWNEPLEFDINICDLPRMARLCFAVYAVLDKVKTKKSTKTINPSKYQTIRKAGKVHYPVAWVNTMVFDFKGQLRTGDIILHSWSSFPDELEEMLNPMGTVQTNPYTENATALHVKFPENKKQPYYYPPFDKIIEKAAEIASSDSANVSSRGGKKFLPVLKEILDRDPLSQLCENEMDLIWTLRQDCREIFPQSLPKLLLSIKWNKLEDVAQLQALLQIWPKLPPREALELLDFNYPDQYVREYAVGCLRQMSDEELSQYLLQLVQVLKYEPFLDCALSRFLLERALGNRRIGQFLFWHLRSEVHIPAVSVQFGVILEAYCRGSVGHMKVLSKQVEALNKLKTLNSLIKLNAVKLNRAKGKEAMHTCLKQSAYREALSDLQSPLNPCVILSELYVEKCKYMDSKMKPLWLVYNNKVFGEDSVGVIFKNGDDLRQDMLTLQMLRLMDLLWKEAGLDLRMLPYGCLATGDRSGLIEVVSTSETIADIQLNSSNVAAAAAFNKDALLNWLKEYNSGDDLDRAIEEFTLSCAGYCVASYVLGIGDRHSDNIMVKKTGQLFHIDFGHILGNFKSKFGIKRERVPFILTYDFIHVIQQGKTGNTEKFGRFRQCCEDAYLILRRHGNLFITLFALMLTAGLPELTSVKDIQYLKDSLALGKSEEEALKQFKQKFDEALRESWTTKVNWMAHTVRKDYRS
Chain of Platelet-derived growth factor receptor beta (P09619 whole entry, the tested form may be a part): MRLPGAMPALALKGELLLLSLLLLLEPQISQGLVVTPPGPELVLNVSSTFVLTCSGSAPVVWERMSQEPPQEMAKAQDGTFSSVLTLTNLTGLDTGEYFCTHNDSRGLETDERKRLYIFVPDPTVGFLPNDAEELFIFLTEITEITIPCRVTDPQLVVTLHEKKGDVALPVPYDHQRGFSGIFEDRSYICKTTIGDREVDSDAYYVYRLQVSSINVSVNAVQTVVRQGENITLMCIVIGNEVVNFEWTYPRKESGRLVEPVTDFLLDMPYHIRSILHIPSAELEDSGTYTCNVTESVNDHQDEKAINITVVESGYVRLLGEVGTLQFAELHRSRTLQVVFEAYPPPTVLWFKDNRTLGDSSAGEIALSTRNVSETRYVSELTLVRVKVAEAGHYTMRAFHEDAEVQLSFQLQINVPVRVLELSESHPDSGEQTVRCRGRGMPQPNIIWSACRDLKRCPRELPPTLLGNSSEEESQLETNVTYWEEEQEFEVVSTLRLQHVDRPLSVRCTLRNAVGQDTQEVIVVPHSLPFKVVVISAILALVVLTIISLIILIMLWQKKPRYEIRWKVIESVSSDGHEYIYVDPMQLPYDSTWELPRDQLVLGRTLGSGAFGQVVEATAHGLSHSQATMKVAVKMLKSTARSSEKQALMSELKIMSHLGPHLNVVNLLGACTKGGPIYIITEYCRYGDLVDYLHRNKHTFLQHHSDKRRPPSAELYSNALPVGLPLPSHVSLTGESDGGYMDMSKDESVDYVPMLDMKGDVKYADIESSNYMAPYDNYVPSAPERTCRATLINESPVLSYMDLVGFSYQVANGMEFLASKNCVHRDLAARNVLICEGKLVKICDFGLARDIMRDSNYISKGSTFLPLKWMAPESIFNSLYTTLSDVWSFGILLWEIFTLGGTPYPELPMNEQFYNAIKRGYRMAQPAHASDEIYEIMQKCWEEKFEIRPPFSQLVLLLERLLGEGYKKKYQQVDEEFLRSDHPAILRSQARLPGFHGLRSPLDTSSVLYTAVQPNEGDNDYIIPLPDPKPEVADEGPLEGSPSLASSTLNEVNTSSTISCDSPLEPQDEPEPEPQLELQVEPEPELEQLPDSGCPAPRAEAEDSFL
Chain of Ephrin type-B receptor 6 (Homo sapiens) (O15197 whole entry, the tested form may be a part): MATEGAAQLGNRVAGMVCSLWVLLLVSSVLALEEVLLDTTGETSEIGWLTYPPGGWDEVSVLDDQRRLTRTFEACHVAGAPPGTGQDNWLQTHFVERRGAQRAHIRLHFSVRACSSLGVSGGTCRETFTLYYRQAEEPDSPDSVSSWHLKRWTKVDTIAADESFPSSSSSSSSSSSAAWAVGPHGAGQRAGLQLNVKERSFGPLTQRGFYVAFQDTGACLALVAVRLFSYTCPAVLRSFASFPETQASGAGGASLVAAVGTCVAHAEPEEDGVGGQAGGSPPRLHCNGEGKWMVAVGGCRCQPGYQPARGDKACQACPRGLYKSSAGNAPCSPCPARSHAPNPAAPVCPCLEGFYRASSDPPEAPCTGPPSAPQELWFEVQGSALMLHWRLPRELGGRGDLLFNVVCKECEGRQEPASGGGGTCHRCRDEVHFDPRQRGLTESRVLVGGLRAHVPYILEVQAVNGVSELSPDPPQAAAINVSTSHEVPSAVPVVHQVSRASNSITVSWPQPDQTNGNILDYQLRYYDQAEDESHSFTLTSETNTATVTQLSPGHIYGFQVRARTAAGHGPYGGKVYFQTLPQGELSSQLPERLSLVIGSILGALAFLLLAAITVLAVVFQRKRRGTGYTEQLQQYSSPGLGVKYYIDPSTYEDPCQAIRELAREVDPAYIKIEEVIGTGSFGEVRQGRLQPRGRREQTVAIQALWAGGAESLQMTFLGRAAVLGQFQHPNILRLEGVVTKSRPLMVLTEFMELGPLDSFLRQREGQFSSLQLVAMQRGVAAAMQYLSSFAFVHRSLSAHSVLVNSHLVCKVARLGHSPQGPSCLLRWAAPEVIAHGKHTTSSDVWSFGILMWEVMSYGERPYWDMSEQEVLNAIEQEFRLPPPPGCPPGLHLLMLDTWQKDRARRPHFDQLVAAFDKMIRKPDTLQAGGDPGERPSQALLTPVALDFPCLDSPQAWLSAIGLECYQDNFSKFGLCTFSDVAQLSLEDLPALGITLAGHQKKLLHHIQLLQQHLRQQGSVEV
Chain of Mitogen-activated protein kinase kinase kinase kinase 4 (Homo sapiens) (O95819 2-1239 limits assumed): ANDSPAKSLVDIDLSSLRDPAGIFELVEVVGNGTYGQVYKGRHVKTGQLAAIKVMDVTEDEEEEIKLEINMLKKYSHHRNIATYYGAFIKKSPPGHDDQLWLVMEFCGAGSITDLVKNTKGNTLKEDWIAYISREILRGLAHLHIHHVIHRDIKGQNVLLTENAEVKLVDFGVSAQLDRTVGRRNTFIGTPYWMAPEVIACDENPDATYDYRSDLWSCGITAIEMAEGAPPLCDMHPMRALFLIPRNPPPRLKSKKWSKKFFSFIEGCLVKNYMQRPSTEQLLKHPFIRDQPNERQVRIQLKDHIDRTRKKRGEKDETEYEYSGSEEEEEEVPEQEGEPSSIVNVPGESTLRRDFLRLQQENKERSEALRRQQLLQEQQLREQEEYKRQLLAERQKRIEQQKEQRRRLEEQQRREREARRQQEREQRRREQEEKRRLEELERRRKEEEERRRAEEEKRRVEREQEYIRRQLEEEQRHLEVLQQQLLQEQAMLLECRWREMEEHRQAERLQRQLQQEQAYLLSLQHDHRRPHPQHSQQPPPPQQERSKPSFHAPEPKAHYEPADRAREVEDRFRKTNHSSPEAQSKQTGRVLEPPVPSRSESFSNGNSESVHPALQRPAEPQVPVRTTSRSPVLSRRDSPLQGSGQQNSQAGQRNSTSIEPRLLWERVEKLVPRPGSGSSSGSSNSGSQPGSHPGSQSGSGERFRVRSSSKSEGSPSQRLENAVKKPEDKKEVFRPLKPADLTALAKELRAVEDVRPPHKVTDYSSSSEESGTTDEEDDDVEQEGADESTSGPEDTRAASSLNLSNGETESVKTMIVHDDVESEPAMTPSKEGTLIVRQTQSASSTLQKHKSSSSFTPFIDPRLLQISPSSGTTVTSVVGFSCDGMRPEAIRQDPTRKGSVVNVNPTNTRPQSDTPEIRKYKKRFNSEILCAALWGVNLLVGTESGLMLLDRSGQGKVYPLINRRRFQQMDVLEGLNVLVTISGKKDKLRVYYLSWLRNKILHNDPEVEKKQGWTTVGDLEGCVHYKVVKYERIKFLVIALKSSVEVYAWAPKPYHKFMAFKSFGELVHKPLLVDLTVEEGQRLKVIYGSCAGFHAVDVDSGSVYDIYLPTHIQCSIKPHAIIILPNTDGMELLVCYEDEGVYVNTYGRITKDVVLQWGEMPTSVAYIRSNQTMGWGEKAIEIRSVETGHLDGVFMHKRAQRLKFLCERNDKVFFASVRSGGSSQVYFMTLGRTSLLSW
Chain of Interleukin-1 receptor-associated kinase 4 (Homo sapiens) (Q9NWZ3 whole entry, the tested form may be a part, canonical isoform): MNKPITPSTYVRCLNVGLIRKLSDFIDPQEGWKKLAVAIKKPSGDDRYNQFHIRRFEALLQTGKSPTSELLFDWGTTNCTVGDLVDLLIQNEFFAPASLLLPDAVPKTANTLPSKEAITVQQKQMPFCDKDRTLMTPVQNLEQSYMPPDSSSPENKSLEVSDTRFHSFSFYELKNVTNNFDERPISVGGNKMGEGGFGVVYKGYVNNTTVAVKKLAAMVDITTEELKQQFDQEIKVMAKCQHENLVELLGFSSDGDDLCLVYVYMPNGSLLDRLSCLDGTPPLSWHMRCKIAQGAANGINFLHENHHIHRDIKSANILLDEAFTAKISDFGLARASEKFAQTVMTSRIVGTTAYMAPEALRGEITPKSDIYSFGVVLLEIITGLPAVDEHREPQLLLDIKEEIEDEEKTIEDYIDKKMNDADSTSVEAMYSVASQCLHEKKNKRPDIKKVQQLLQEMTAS

Regarding `Cc1ccc(NC(=O)c2ccc(CN(CCN(C)C)C(=O)c3cccnc3)cc2)cc1Nc1nccc(-c2cccnc2)n1`, the Activity is 92% in data set [1]; 91% in [3]; “Toxic” in the data set on Mus musculus; 100% in data set [4]; 88% in data set [5]; 87% in [6]. Besides, the Activity in data set [7], in data set [8], in data set [9], in data set [10], in data set [11] and in data set [12] was 100% each time. For the same compound, the Activity in data set [13] is 95%; in data set [14], 72%; in data set [15], 100%; in data set [16] it was 77%; in data set [17], 88%; in data set [18] it was 100%. Besides, the concentration for 50% growth inhibition (GI50) in data set [2] was found to be 2.9 µM.

As usually defined, the GI50 is the concentration giving 50% growth inhibition.
